Compounds with a hit are over-represented: about 2.9% of the library has one in this group of screens.
SENP8 block-1: SENP8 protease inhibitors, primary screen, biochemical, luminescence. inhibition, % at 10 µM. actives 1.2% (n = 330,000). Sentrin-specific protease 8 (Homo sapiens), Q96LD8. purified SENP8, Z-RLRGG-aminoluciferin cleavage; in the data active means inhibition above about 50%
SENP7 block: SENP7 protease inhibitors, primary screen, biochemical, luminescence, uHTS; recombinant SENP7, Z-RLRGG-aminoluciferin luminescence, 40 min; actives 1.5% (n = 330,000); AID 434973, 2010; inhibition, % at 5 µM;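 active means inhibition above about 50% at the single test dose, limit read from the data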;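 further: plate controls were DMSO with enzyme for no effect and no enzyme buffer wells for full effect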
SENP6 inh: SENP6 protease inhibitors, primary screen, biochemical, luminescence, uHTS; inhibition, % at 10 µM; Recombinant SENP6 catalytic domain, aminoluciferin luminescence; actives 1.8% (n = 330,000);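 active means inhibition above about 50% at the single tested dose, limit read from the data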;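 further: plate controls were DMSO wells with enzyme for no effect and DMSO wells lacking enzyme for full effect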
Target sequence (Q9GZR1 628-1112 limits assumed): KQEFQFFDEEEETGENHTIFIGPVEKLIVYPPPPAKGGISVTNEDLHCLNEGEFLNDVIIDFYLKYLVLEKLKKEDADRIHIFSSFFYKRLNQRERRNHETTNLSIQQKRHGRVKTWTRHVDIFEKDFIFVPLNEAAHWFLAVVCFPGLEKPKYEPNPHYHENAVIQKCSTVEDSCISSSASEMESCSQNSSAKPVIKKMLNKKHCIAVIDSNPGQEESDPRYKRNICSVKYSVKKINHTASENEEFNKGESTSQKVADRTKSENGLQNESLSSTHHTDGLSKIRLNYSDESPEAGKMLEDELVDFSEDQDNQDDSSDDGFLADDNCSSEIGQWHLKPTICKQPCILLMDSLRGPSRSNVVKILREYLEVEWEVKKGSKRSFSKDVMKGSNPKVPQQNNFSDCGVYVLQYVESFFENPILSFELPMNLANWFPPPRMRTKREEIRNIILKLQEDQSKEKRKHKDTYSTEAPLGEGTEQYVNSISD
SENP1 inh: human SENP1 catalytic domain inhibitors, primary screen, biochemical, FRET, uHTS. AID 624204, 2012. actives 0.21% (n = 360,000). recombinant SENP1 catalytic domain, CyPet-SUMO1-YPet FRET cleavage. inhibition, % at 10 µM;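 active means inhibition at least 30% at 10 µM, raw YFP signal under a set limit, fluorescence ratio 0.5 to 1.5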;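 further: 0% = enzyme with DMSO and 100% = no enzyme wells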
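Assay system – human recombinant His6-tagged SENP1 catalytic domain enzyme · Input – SENP1 enzyme, 20 pM final · Buffer or medium – Tris pH 8 buffer plus EDTA, NaCl, BME, BSA, NP40, catalase · Schedule – 50 min reaction at room temperature · Technique – FRET read of cyan and yellow fluorescence · Control set – no-enzyme wells low, DMSO-plus-enzyme wells high control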
SENP8 block-2: human SENP8 protease inhibitors, primary screen, biochemical, fluorescence, Nedd8 protein substrate, uHTS | Sentrin-specific protease 8 (Homo sapiens), Q96LD8 | recombinant SENP8 | inhibition, % at 20 µM | actives 0.64% (n = 360,000) | AID 602440, 2012; in the data active means inhibition mostly above about 40%, no sharp cut-off; inactive means mostly below about 27%
HSP90 inh: HSP90 inhibitors, primary screen, cell lysate, luminescence. actives 0.91% (n = 290,000). AID 1789, 2009. Rabbit reticulocyte lysate, luciferase refolding luminescence, 3 h. Heat shock protein HSP 90 (rabbit reticulocyte lysate; luciferase refolding). inhibition, % at 5.6 µM;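 active means inhibition above the screen-wide mean plus 3 SD, computed separately per campaign, cut at about 16% in these data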;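 further: 0% = DMSO wells and 100% = 60 µM geldanamycin wells; inhibitors lower the luminescence because luciferase stays unfolded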
The depositor's hits bear a star; . = no result shown.

SMILES	SENP8 block-1	SENP7 block	SENP6 inh	SENP1 inh	SENP8 block-2	HSP90 inh
COc1n[nH]c(C(=O)Nc2nc3ccccc3s2)c1[N+](=O)[O-]	90.9*	92.3*	96.2*	0.3	15.8	-3.7
CN(/N=C/c1ccc2c(c1)OCO2)c1ccccc1	64.2*	57.1*	63.0*	2.9	19.1	-5.5
COC(=O)c1ccc2c(=O)n(-c3ccc(OC)cc3)c(=S)[nH]c2c1	-10.3	-1.1	-14.2	-0.6	-23.6	-3.7
O=C(O)c1cc(O)ccc1N=Nc1ccccc1	4.6	-4.0	6.2	0.8	1.9	-3.0
CCCCN1C(=O)/C(=C2\SC(N3CCCCC3)=NC2=O)c2ccccc21	-6.7	10.6	26.1	1.3	12.7	0.4
Cc1ccc(NC(=O)CN2C(=O)S/C(=C/c3ccc(O)c([N+](=O)[O-])c3)C2=O)cc1C	31.4	2.3	-27.4	2.3	33.8	-5.2
Cc1nnc2sc(SCC(=O)Nc3cccc(Cl)c3)nn2c1=O	-3.2	-0.4	-2.9	1.5	14.1	0.6
Cc1cc(C)c(S(=O)(=O)/N=C2/C=C(Sc3ncn[nH]3)C(=O)c3ccccc32)cc1C	.	.	.	8.2	24.7	80.1*
CC(C)c1ccc(/C=C/c2ccc(=O)n(C)n2)cc1	69.4*	84.5*	83.7*	1.5	-374.3	-4.1
Cc1ccc2[nH]c(O)c(N=Nc3nc4ccccc4s3)c2c1	-7.5	-0.5	-22.7	35.5*	9.5	-1.8
O=C(N/N=C/c1ccccc1)c1ccc2c(c1)OCO2	-2.4	19.4	11.0	0.3	18.6	16.1*
Cc1ccccc1CSCC(=O)N/N=C/c1cccs1	-0.8	2.8	3.1	0.2	42.7*	-2.2
COCCCn1c(O)c(/C=C2\N=C(C#N)C(=Nc3ccc(C)cc3)O2)sc1=S	-2.8	13.5	0.8	54.2*	13.3	2.9
C/C(=N\OC(=O)c1ccc(F)cc1)c1ccc(F)c(F)c1	72.8*	92.0*	80.5*	4.6	22.6	4.5
COC(=O)c1cc(S(=O)(=O)N2CCN(c3cccc(Cl)c3)CC2)c[nH]1	2.3	7.7	-7.9	2.8	8.5	-3.8
COc1ccccc1-c1cccc([C@@H]2C[C@H]3[C@H](CON3C)CN2C(=O)C(C)(C)C)c1	.	.	.	1.5	6.4	.
Nc1ccc2oc3ccccc3c2c1	0.5	1.8	10.5	-19.9	-131.5	16.2*
CCN(CC)C(=O)Cn1cc(C(=O)C(=O)N2CCN(c3ccc(OC)cc3)CC2)c2ccccc21	4.3	4.5	8.8	2.2	6.0	0.2
c1cc2c3c(cccc3c1)C(N1CCN(C3=Nc4cccc5cccc3c45)CC1)=N2	.	.	.	.	.	-1.8
O=C(O)c1cccc(NS(=O)(=O)c2cc(S(=O)(=O)c3ccc(Cl)cc3)ccc2Cl)c1	0.5	-2.1	6.0	3.9	12.5	2.1
CC(C)OCCCNC(=O)c1cn(C)c2ccc(S(=O)(=O)N3CCCC3)cc2c1=O	2.4	8.6	-4.9	0.9	2.4	1.5
CC(=O)C1CCC2C3CCC4=CC(=O)C=CC4(C)C3C(=O)CC12C (stereo not given)	.	.	.	2.9	4.7	.
O=C(NCCc1cccc(Cl)c1)c1cccc([N+](=O)[O-])c1	-2.2	6.8	-1.7	0.2	12.4	3.5
C(=N\n1cnnc1)/c1cccs1	0.8	-1.9	-19.6	0.5	18.7	1.2
Cc1ccc(S(=O)(=O)Nc2ccc3cc([N+](=O)[O-])ccc3c2[N+](=O)[O-])cc1	.	.	.	53.0*	23.2	.
SMILES	SENP8 block-1	SENP7 block	SENP6 inh	SENP1 inh	SENP8 block-2	HSP90 inh
CCNC(=S)NS(=O)(=O)c1ccccc1	1.6	2.8	6.8	1.6	42.4*	4.0
COc1ccccc1N1CCN(CC(=O)Nc2nc(C)c(C(=O)N(C)C)s2)CC1	0.7	-1.5	-1.3	-2.1	11.8	0.0
CCOc1ccccc1NC(=O)C1CCN(c2ccc(S(=O)(=O)N3CCCC3)cc2)CC1	7.0	-2.9	1.1	0.8	-4.4	0.6
C(=N\Nc1nc2ccccc2s1)/c1ccc2c(c1)OCO2	55.1*	88.6*	66.7*	-2.2	-237.5	-3.6
O=C(/C=C/c1c(Cl)cccc1Cl)Nc1ccncc1	43.3	53.2*	60.5*	0.3	7.9	1.5
O=C1C(Cl)=C(Nc2ccccc2)C(=O)c2ccccc21	.	.	.	3.7	-39.7	1.0
COc1ccc(-c2ccc3c(c2)S(=O)(=O)c2cccc(C(=O)N4CCN(c5c(Cl)cncc5Cl)CC4)c2C3=O)cc1OC	5.3	-0.7	-4.9	51.0*	-10.9	.
C[C@]12C=CC(=O)C=C1CC[C@@H]1C2=CC[C@]2(C)[C@@H](C(=O)CN3CCN(c4cc(N5CCCC5)nc(N5CCCC5)n4)CC3)CC[C@@H]12	75.8*	30.5	63.9*	-66.6	22.4	.
Nc1c(C(=O)N/N=C/c2ccccc2)cnn1-c1ccccc1	49.3	51.0*	66.5*	1.8	0.5	1.2
C=CCOc1ccc(CNC(C)(C)CO)cc1OCC	2.4	-2.3	-13.0	-0.5	13.6	1.2
O=C(Nc1nnc(C2CC2)s1)C1COc2ccccc2O1 (stereo not given)	10.3	20.0	18.4	1.9	3.3	5.5
CCOc1ncccc1C(=O)OCC(=O)Nc1cc(S(=O)(=O)N(CC)CC)ccc1C	0.3	3.3	13.2	-2.3	12.8	-1.3
COc1ccc(/C=C2/C(=O)N(c3ccccc3)N=C2C)cc1Br	-2.1	22.5	-2.7	3.6	46.3*	1.4
CC(/C=N/N1CCN(c2ccccn2)CC1)=C\c1ccccc1	31.1	62.9*	58.9*	2.8	2.0	-1.0
COc1ccc(C(=O)NC2=NCCS2)cc1S(=O)(=O)N1CCOCC1	.	.	.	1.4	12.4	.
O=C1C(Cl)=C(N2CCN(c3ccccc3[N+](=O)[O-])CC2)C(=O)c2ccccc21	.	.	.	4.2	60.6*	-0.5
O=[N+]([O-])c1ccc(C[n+]2cccc3ccccc32)cc1	1.5	2.8	0.1	2.5	14.5	2.8
c1ccc(NCc2nc3ccccc3n2CCOc2ccccc2)cc1	47.8	33.0	66.0*	0.7	10.9	-3.1
CC1=NN(c2ccccc2)C(=O)C1=Cc1ccccc1	.	.	.	1.5	49.5*	.
O=C(/C=C/c1c(F)cccc1Cl)Nc1nc2ccccc2[nH]1	-28.3	69.3*	-26.6	-2.4	6.2	2.0
O=C(NS(=O)(=O)Nc1ccccc1)C1=C(N2CCCC2)COC1=O	-3.7	-0.8	-4.6	-1.5	5.1	.

Compound activity as filed in PubChem.
